The results in this text go back to PubChem BioAssay.

Assay [1] is described as follows: S. cerevisiae growth inhibition in permissive medium (OD615), pilot counter-assay for S. cerevisiae lifespan shortening project, permissive growth control (AID 705;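 active = growth inhibition above 25% in both replicates, a cutoff set 3 SD above the mean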). Particulars: OD615, 24 h, at 10 µM, active compounds read high. The method in brief: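 assay system = Saccharomyces cerevisiae strain carrying genetically modified DeaD replicative-lifespan system | medium = SC raffinose/galactose permissive medium | dosing = 10 µM single dose, 0.25% DMSO | schedule = 24 h compound exposure at 30 °C after 4 h pre-growth | measured by = OD at 615 nm | read-out basis = growth inhibition from lowered OD615 after 24 h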

Assay [2] can be described thus: S. cerevisiae growth inhibition in restrictive medium, OD615, pilot screen, restrictive growth control, yeast lifespan reduction project (AID 706;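 active = growth inhibition above a set limit, 3 SD over mean compound inhibition, in both replicates, cut at about 43% in these data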). Particulars: OD615, 48 h, at 10 µM, active compounds read high. The method in brief: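 Buffer or medium: CSMM-D glucose medium. Material: genetically modified Saccharomyces cerevisiae, DeaD replicative lifespan assay strain. Times: 48 h compound exposure at 30 °C. Measured by: optical density at 615 nm.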

Assay [3] in a line: doxorubicin toxicity protection in MRP-1 cells – H69AR cells, CellTiter-Glo, duplicate, MRP-1 activator project, pilot screen (AID 807;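 active = viability increase at or above a cutoff of the median across tested compounds plus 3 SD, cut at about 8.5% in these data, passing the limit was not always enough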;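 note: compound pretreatment 18-22 h then 72 h combined with doxorubicin; 0% = doxorubicin alone and 100% = vehicle without doxorubicin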). Particulars: H69AR viability with doxorubicin, CellTiter-Glo luminescence; at 10 µM; active compounds read high.
Assay [4] can be described thus: viability of HCT116 without oncogenic beta-catenin – human colon tumor cells, pilot screen (AID 823;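 active = cell viability at or below a set limit in both duplicate runs, the limit being the all-compound median minus 4 SD, cut at about 23% in these data, passing the limit was not always enough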;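 note: 0% = wells killed by 20 µM Hyamine and 100% = untreated DMSO cell wells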). Particulars: HCT116 beta-catenin knockout viability, CellTiter-Glo, 60 h; at 10 µM; active compounds read low.
Assay [5] is described as follows: viability of PTEN-null HCT116 cells – cell-based, HCT116 clonal line, CellTiter-Glo, pilot screen (AID 824;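 active = viability at or below 27.92% in each of two runs, the all-compound median minus 4 SD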;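 note: 0% = 20 µM Hyamine control and 100% = vehicle cell control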). Particulars: HCT116 PTEN-deleted viability, 60 h, at 10 µM, active compounds read low.
The nature of assay [6]: RAM pathway blockade in budding yeast – dse1pr::URA3 reporter, 5-FOA selection, pilot screen (AID 869).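 Note: 0% = DMSO wells with no growth and 100% = 10 µM 1-NA-PP1 with full growth; RAM network block rescues cells from 5-FOA so hits raise OD615 growth.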 Particulars: S. cerevisiae dse1pr::URA3 5-FOA growth, OD615, 2 d; at 10 µM; active compounds read high; strain carries analog-sensitive mutant Cbk1 kinase.
A short description of assay [7]: RAM signaling pathway blockade in yeast – S. cerevisiae, Pdr1DBD-CYC8 efflux-inhibited sensitized strain, primary screen (AID 1298;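 active = RAM network inhibition above 8.4% in each of two replicates, 3 SD over the compound average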;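 note: 0% = DMSO untreated cells without growth and 100% = 10 µM 1-NA-PP1 full growth; higher means more yeast growth rescued from 5-FOA killing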). Particulars: S. cerevisiae cbk1-as DSE1-URA3 strain, 5-FOA growth OD615, 2 d; at 50 µM; active compounds read high.

Values without a mark were called inactive. Results filed as inconclusive are left out. Active and inactive are the calls of the source.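 Rule for the calls, unless noted: active = inhibition over a set limit, the all-compound mean plus 3 SD, in both replicate runs; inconclusive = over that limit in just one replicate run; inactive = at or under that limit in both runs.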

Turning to `CCOc1ccccc1C1N(c2ccc(OC)cc2)C(=O)C2CCCN21` (stereo unspecified), the values for the growth inhibition in assay [1] and in assay [2] were -3.72% and -10.4%, respectively. In assay [3], the viability increase is -0.9%. For the same molecule, the viability is 99.8% in assay [4] and 101% in assay [5]. The inhibition in assay [6] was 2.9%. Besides, the RAM network inhibition in assay [7] is -1.29%.

Regarding `O=C1C2C3C=CC(C3)C2C(=O)N1c1ccccc1` (stereo unspecified), the growth inhibition is -0.875% in assay [1] and 4.47% in assay [2]. For the same molecule, the viability increase in assay [3] is 0.71%. Also, the viability in assay [4] was 100%; in assay [5] it was 98.7%. Besides, the inhibition in assay [6] was 1.81%. Besides, the RAM network inhibition in assay [7] was 1.49%.

As to `O=C(COC(=O)C1CCCO1)Nc1cccc(C(F)(F)F)c1` (stereo unspecified), the growth inhibition in assay [1] was -22.8%; in assay [2], -15.9%. Besides, in assay [3], the viability increase is 0%. The values for the viability in assay [4] and in assay [5] were 91.8% and 94.5%, respectively. The inhibition in assay [6] is 1.63%. Also, in assay [7], the RAM network inhibition was 2.45%.

As to `Cc1ccnc(Nc2nc3ccccc3o2)n1`, the growth inhibition in assay [1] is 2.6%; in assay [2], 24.6%. The viability increase in assay [3] was -4.36%. The values for the viability in assay [4] and in assay [5] were 62% and 57.7%, respectively. Besides, the inhibition in assay [6] was 0.905%. In assay [7], the RAM network inhibition is 4.15%.

Take `CN(C)C(=O)CSc1nnc(-c2cccnc2)n1-c1ccccc1`: the figures for the growth inhibition in assay [1] and in assay [2] were -5.85% and -5.54%, respectively. Moreover, in assay [3], the viability increase was -0.98%. Moreover, the viability in assay [4] was 98.6%; in assay [5], 95.1%. The inhibition in assay [6] is 1.36%. Moreover, in assay [7], the RAM network inhibition was 2.91%.

`CCOC(=O)C1CCCN(C(=O)c2cn(CC)c3ccc(S(=O)(=O)N(C)C)cc3c2=O)C1` (stereo unspecified): the growth inhibition in assay [1] was -5.92%; in assay [2] it was -15.5%. Also, the viability increase in assay [3] was -0.67%. The viability was 108% in assay [4] and 102% in assay [5]. Also, the inhibition in assay [6] is 0.85%. Moreover, in assay [7], the RAM network inhibition was 0.1%.

For `COc1c2c(nc3ccccc13)OC(C(C)(O)COC(C)=O)C2` (stereo unspecified), the growth inhibition was -2.59% in assay [1] and 5.38% in assay [2]. Besides, the viability increase in assay [3] is -1.44%. For the same molecule, the results for the viability in assay [4] and in assay [5] were 98.6% and 95.7%, respectively. Besides, in assay [6], the inhibition is 0.275%. Besides, the RAM network inhibition in assay [7] was 1.41%.

As for `Cn1c(=O)oc2cc(S(=O)(=O)N3CCC(C(=O)N4CC=C(c5ccccc5)CC4)CC3)ccc21`, the growth inhibition in assay [1] was -0.22%; in assay [2] it was 4.63%. The viability increase in assay [3] was 0.15%. Also, the viability was 98.9% in assay [4] and 94.8% in assay [5]. The inhibition in assay [6] is 0.01%. Moreover, the RAM network inhibition in assay [7] is 6.76%.

As to `O=C(NCN1CCc2ccccc2C1)c1cnccn1`, the growth inhibition in assay [1] was -18.3%; in assay [2], -15.1%. For the same molecule, in assay [3], the viability increase was -3.49%. In addition, the values for the viability in assay [4] and in assay [5] were 96.3% and 96.6%, respectively. For the same molecule, the inhibition in assay [6] is 3.92%. Also, in assay [7], the RAM network inhibition is 5.24%.

For the molecule `COc1cccc(-c2csc(NC(=O)C3CC3)n2)c1`, the growth inhibition in assay [1] is 1.37%; in assay [2], 13.5%. Besides, the viability increase in assay [3] is 4.92%. In addition, the viability was 96.6% in assay [4] and 91.5% in assay [5]. The inhibition in assay [6] was -0.98%. Further, the RAM network inhibition in assay [7] was 1.49%.

Consider `COc1ccc(S(=O)(=O)N2CCC(C(=O)Nc3cccc(Cl)c3)CC2)cc1OC`, for which the growth inhibition was -2.42% in assay [1] and -2.81% in assay [2]. Also, the viability increase in assay [3] was -3.54%. Moreover, the results for the viability in assay [4] and in assay [5] were 75.9% and 78%, respectively. Moreover, the inhibition in assay [6] is 0.63%. In addition, in assay [7], the RAM network inhibition is 1.52%.

Take `c1ccc(Cc2nnc3sc(-c4ccc5c(c4)OCCO5)nn23)cc1`: the values for the growth inhibition in assay [1] and in assay [2] were 4.51% and 55.8% (active), respectively. Also, the viability increase in assay [3] was 0.47%. For the same molecule, the viability was 105% in assay [4] and 93.5% in assay [5]. Further, the inhibition in assay [6] is 1.33%. Further, the RAM network inhibition in assay [7] was 12.8%.

On to `COCCOC(=O)C1=C(C)NC2=C(C(=O)CCC2)C1c1ccc2c(c1)OCO2` (stereo unspecified), for which the results for the growth inhibition in assay [1] and in assay [2] were -3.56% and -17.8%, respectively. Besides, in assay [3], the viability increase was -2.23%. Also, the values for the viability in assay [4] and in assay [5] were 93.9% and 93%, respectively. In addition, the inhibition in assay [6] was 1.08%. Moreover, in assay [7], the RAM network inhibition is 0.14%.

For the molecule `CCOC(=O)COc1cccc2c(=O)n(CC(=O)N3CCN(C(=O)OCC)CC3)ccc12`, the growth inhibition in assay [1] was -4.37%; in assay [2], -7.13%. Moreover, the viability increase in assay [3] is -2.1%. Moreover, the viability is 104% in assay [4] and 96.1% in assay [5]. For the same molecule, the inhibition in assay [6] was 1.04%. In addition, in assay [7], the RAM network inhibition was 4.18%.

On to `CCCCCn1c(SCCOCC)nc2c1c(=O)[nH]c(=O)n2C`, for which the growth inhibition is -10.1% in assay [1] and -15.6% in assay [2]. The viability increase in assay [3] is -0.61%. In addition, the figures for the viability in assay [4] and in assay [5] were 96.2% and 97.2%, respectively. Further, in assay [6], the inhibition was 1.75%. In assay [7], the RAM network inhibition is 4.65%.

As for `CCOc1ccc(NC(=O)CN2C(=O)COc3ccc(Cl)cc32)cc1`, the growth inhibition in assay [1] was -17%; in assay [2] it was -12.8%. In addition, the viability increase in assay [3] was 3.8%. The viability in assay [4] is 97.4%; in assay [5], 90.1%. In addition, the inhibition in assay [6] was 2.06%. Besides, in assay [7], the RAM network inhibition is 6.61%.

As to `Cc1ccccc1NC(=O)c1ccc(S(=O)(=O)N(C)C)cc1`, the growth inhibition is -9.3% in assay [1] and -2.52% in assay [2]. Further, the viability increase in assay [3] was 0.67%. The viability in assay [4] was 102%; in assay [5] it was 94%. For the same molecule, the inhibition in assay [6] was 2.17%. Moreover, the RAM network inhibition in assay [7] is 2.21%.

Consider `COc1ccc2cc3c(N)nn(C(=O)Cc4ccccc4OC)c3nc2c1`, for which the growth inhibition is 10.1% in assay [1] and 17.7% in assay [2]. In assay [3], the viability increase was -8.54%. For the same molecule, the viability in assay [4] is 2.78% (active); in assay [5], 5.52% (active). In assay [6], the inhibition is 0.65%. The RAM network inhibition in assay [7] is 2.84%.
